According to ChEMBL document CHEMBL4270523, “A comparative study of non-native N-acyl l-homoserine lactone analogs in two Pseudomonas aeruginosa quorum sensing receptors that share a common native ligand yet inversely regulate virulence” (Bioorg Med Chem, 2018):

Columns and labels:
[1] = target: T1, PhzR (Pseudomonas aeruginosa) (UniProt Q9RMS5); test: Agonist activity at Pseudomonas aeruginosa QscR expressed in Escherichia coli JLD271 harboring QscR expression plasmid pJN105Q and pPA1897-lacZ transcriptional fusion reporter pSC11-Q measured after 35 mins by Miller-type beta-galactosidase reporter gene assay relative to OdDHL
T1 sequence (whole entry): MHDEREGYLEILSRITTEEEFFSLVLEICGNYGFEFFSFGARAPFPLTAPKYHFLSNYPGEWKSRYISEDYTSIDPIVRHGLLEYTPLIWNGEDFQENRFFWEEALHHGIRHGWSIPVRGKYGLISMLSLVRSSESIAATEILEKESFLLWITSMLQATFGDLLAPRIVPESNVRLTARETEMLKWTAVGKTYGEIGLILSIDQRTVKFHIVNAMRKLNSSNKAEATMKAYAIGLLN
Procedure, shortened: (§1)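 E. coli JLD271 (ΔsdiA) reporter cells grown in LB at 37 °C. Miller-type β-galactosidase assay with CPRG or ONPG substrate; growth read as OD600. Compounds tested from 1 pM to 100 μM. Activity is expressed relative to 100 μM OdDHL. EC50 taken from dose–response curves. Run in triplicate, n ≥ 3 trials; 95% CIs from SEM. Maximum activation has error ±10%.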

[2] = target: T2, Transcriptional activator protein LasR (Pseudomonas aeruginosa (strain ATCC 15692 / PAO1 / 1C / PRS 101 / LMG12228)) (UniProt P25084); test: Agonist activity at Pseudomonas aeruginosa LasR expressed in Escherichia coli JLD271 harboring LasR expression plasmid pJN105L and lasI-lacZ transcriptional fusion reporter pSC11-L measured after 35 mins by Miller-type beta-galactosidase reporter gene assay relative to OdDHL; procedure, shortened: as §1
T2 sequence (whole entry): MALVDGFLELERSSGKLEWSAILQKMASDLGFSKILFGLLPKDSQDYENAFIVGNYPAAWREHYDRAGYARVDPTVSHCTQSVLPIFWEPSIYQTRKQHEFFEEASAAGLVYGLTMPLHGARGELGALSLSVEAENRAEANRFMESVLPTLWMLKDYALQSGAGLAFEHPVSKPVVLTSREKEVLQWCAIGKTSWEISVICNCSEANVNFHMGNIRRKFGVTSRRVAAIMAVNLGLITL

[3] = target: T3, Transcriptional activator protein LasR (Pseudomonas aeruginosa (strain ATCC 15692 / PAO1 / 1C / PRS 101 / LMG12228), UniProt P25084); test: (§2) Agonist activity at Pseudomonas aeruginosa LasR expressed in Escherichia coli JLD271 harboring LasR expression plasmid pJN105L and lasI-lacZ transcriptional fusion reporter pSC11-L measured after 35 mins by Miller-type beta-galactosidase reporter gene assay
T3 sequence (P25084 whole entry): T2 sequence (whole entry)
Procedure, shortened: as §1, with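 “curves.” for “curves. Run in triplicate, n ≥ 3 trials; 95% CIs from SEM.”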

PhzR [4] = target: T4, PhzR (Pseudomonas aeruginosa, UniProt Q9RMS5); test: (§3) Agonist activity at Pseudomonas aeruginosa QscR expressed in Escherichia coli JLD271 harboring QscR expression plasmid pJN105Q and pPA1897-lacZ transcriptional fusion reporter pSC11-Q measured after 35 mins by Miller-type beta-galactosidase reporter gene assay
T4 sequence (Q9RMS5 whole entry): T1 sequence (whole entry)
Procedure, shortened: as §1, with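 “curves.” for “curves. Run in triplicate, n ≥ 3 trials; 95% CIs from SEM.”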

[5] = target: T3, Transcriptional activator protein LasR; test: as §2, with “Antagonist” for “Agonist”, “assessed as inhibition of OdDHL-induced receptor activation” for “measured”, “4 hrs” for “35 mins”
[6] = target: T2, Transcriptional activator protein LasR (Pseudomonas aeruginosa (strain ATCC 15692 / PAO1 / 1C / PRS 101 / LMG12228)); test: as above; conditions: concentration not given here
[7] = target: T1, PhzR (Pseudomonas aeruginosa); test: as §3, with “Antagonist” for “Agonist”, “using ONPG as substrate assessed as inhibition of OdDHL-induced receptor activation” for “measured”, “4 hrs” for “35 mins”; conditions: concentration not given here
PhzR [8] = target: T4, PhzR; test: as above

| SMILES | Activity [1] [%] | Activity [2] [%] | EC50 [3] [nM] | EC50 (PhzR [4]) [nM] | IC50 [5] [nM] | inhibition [6] [%] | inhibition [7] [%] | IC50 (PhzR [8]) [nM] |
| --- | --- | --- | --- | --- | --- | --- | --- | --- |
| CCCCCCCCCC(=O)CC(=O)N[C@@H]1CCOC1=O | 110 | 99 |  |  |  |  |  |  |
| CCCCCCCCCC(=O)CC(=O)NC1CCCC1 | 100 | 88 | 162 | 359 |  |  |  |  |
| CCCCCCCCCC(=O)CC(=O)N[C@H]1CCCC1=O | 77 | 110 | 14.9 | 834 |  |  |  |  |
| CCCCCCCCCC(=O)CC(=O)N[C@H]1CCNC1=O | 56 | 110 | 29.7 | 3320 |  |  |  |  |
| CCCCCCCCCC(=O)CC(=O)O[C@H]1CCOC1=O | 37 | 27 |  |  | > 250000 | 53 | 23 | > 250000 |
| CCCCCCCCCCCS(=O)(=O)N[C@H]1CCOC1=O | 72 | 6.4 |  | 1590 |  |  |  |  |
| CCCCCCCCCC(=O)CC(=O)NCC1CCCO1 (stereo not given) | 3.2 | 96 | 256 |  |  |  | 59 | > 250000 |
| CCCCCCCCCC(=O)CC(=O)N[C@H]1CCO[C@@H]1O | 110 | 96 | 1880 | 3460 |  |  |  |  |
| CCCCCCCCCC(=O)CC(=O)N[C@H]1CCOC1 | 74 | 81 | 906 | 815 |  |  |  |  |
| CCCCCCCCCC(=O)CC(=O)N[C@H]1CCSC1=O | 110 | 100 | 1.53 | 80.5 |  |  |  |  |
